Experimental data from ChEMBL document CHEMBL3758106, “Antitumor Activity of Americanin A Isolated from the Seeds of Phytolacca americana by Regulating the ATM/ATR Signaling Pathway and the Skp2-p27 Axis in Human Colon Cancer Cells” (J Nat Prod, 2015).
Active and inactive are the calls of the source. No cut-off for these calls is given here.

What was measured:
[1] = target: Cullin-1/S-phase kinase-associated protein 1 (Homo sapiens) (UniProt Q13616+P63208); assay: Inhibition of Cul-1/Skp1 protein interaction in human HCT116 cells after 24 hrs by immunoprecipitation assay; type: cell-based; conditions: HCT-116
Chain of Cullin-1/S-phase kinase-associated protein 1 (Homo sapiens) (P63208 whole entry, looked up): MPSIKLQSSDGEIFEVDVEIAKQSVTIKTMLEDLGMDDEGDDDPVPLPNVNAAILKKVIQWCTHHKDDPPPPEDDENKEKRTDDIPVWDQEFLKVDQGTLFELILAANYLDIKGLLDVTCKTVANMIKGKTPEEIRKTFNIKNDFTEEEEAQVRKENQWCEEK
Chain of Cullin-1/S-phase kinase-associated protein 1 (Homo sapiens) (Q13616 whole entry, looked up): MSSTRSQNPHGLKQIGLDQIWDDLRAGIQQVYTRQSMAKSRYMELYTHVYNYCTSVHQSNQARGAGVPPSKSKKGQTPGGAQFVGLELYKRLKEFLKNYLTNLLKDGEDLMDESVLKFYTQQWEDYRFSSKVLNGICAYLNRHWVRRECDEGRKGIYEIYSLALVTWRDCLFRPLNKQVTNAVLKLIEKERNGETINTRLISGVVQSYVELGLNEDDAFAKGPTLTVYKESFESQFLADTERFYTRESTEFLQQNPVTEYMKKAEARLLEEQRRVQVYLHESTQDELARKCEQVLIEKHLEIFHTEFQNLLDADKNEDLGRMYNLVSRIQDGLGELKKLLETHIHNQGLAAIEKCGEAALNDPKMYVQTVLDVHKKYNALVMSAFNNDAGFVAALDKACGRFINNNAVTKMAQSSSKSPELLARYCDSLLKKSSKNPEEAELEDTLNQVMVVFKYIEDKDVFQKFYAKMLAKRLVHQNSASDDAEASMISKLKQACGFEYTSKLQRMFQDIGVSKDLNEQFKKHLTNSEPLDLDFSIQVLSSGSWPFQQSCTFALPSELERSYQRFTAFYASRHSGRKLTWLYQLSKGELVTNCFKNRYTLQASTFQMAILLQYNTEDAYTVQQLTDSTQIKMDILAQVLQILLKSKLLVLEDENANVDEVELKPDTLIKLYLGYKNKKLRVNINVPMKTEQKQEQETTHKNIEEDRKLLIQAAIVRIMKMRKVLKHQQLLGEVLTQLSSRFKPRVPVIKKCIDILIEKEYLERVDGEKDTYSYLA
How it was run: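 Protein measured by Bradford, equal amounts pulled down with anti-Cul-1 antibody on Protein G sepharose at 4 °C. Eluates boiled in Laemmli buffer with 2-mercaptoethanol and probed by Western blot.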

[2] = system: HCT-116; assay: Induction of cell cycle arrest in human HCT116 cells assessed as accumulation at G0/G1 phase at 7.5 uM after 24 hrs by propidium iodide staining-based flow cytometric analysis in presence of RNase A (reference value: 64.6%); type: functional
[3] = system: HCT-116; assay: Induction of cell cycle arrest in human HCT116 cells assessed as accumulation at sub-G1 phase at 30 uM after 48 hrs by propidium iodide staining-based flow cytometric analysis in presence of RNase A (reference value: 6.5%); type: functional
[4] = system: HCT-116; assay: Reduction in histone H3 Lys9 acetylation in human HCT116 cells at 7.5 to 30 uM after 24 hrs by Western blot analysis; type: functional, cell-based
[5] = Upregulation of ATM expression in human HCT116 cells at 1 hr by Western blot analysis; type: functional, cell-based; conditions: HCT-116
[6] = Downregulation of phosphorylated ATR expression in human HCT116 cells at 30 uM after 1 hr by Western blot analysis; type: functional, cell-based; conditions: HCT-116, TDE = time-dependent effect
How it was run: (§1)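 HCT116 cells exposed for 1 h in complete medium; RIPA lysates quantified by BCA, equal protein separated on 8–13% SDS-PAGE, transferred to PVDF, probed with primary antibodies overnight at 4 °C and HRP secondaries, chemiluminescence read-out.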

[7] = system: HCT-116; assay: Induction of cell cycle arrest in human HCT116 cells assessed as accumulation at sub-G1 phase at 7.5 uM after 48 hrs by propidium iodide staining-based flow cytometric analysis in presence of RNase A (reference value: 6.5%); type: functional
[8] = Decrease in Skp2 expression in human HCT116 cells at 7.5 to 30 uM after 24 hrs by western blot analysis; type: functional, cell-based; conditions: HCT-116
How it was run: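 HCT116 cells exposed 24 h in complete medium; lysed in RIPA buffer (pH 8.0), protein by BCA, equal loads run on 8–13% SDS-PAGE, PVDF transfer, blocked in 5% BSA/TBST, primary antibodies overnight at 4 °C, HRP secondaries 2 h RT, ECL detection; β-actin as loading control.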

[9] = system: HCT-116; assay: Induction of cell cycle arrest in human HCT116 cells assessed as accumulation at G2/M phase at 15 uM after 48 hrs by propidium iodide staining-based flow cytometric analysis in presence of RNase A (reference value: 19.7%); type: functional
[10] = Downregulation of ATR expression in human HCT116 cells at 30 uM after 1 hr by Western blot analysis; type: functional, cell-based; conditions: HCT-116, TDE = time-dependent effect; how it was run: as §1
[11] = system: HCT-116; assay: Induction of cell cycle arrest in human HCT116 cells assessed as accumulation at G0/G1 phase at 30 uM after 24 hrs by propidium iodide staining-based flow cytometric analysis in presence of RNase A (reference value: 64.6%); type: functional
[12] = system: Mus musculus; assay: Upregulation of p21 in human HCT116 cells xenografted in nude mouse at 5 to 10 mg/kg, ip administered 3 times per week measured on day 41 by Western blot analysis; type: functional, organism-based; conditions: HCT-116
How it was run: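 HCT116 xenografts in nude mice dosed ip at 5 or 10 mg/kg three times weekly to day 41. Portions of the excised frozen tumors were thawed on ice, homogenized in complete lysis buffer, protein quantified by Bradford, and p21, p27 and Skp2 assessed by Western blot with β-actin as internal control.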

[13] = system: HCT-116; assay: Induction of cell cycle arrest in human HCT116 cells assessed as accumulation at G0/G1 phase at 30 uM after 48 hrs by propidium iodide staining-based flow cytometric analysis in presence of RNase A (reference value: 54.3%); type: functional
[14] = system: HCT-116; assay: Induction of apoptosis in human HCT116 cells assessed as cleaved caspase 8 level at 30 uM up to 24 hrs by Western blot analysis in presence of NAC; type: functional, cell-based
[15] = system: HCT-116; assay: Induction of apoptosis in human HCT116 cells assessed as late apoptotic cells at 30 uM after 48 hrs by annexin V-FITC/propidium iodide staining-based flow cytometric analysis (reference value: 5.2%); type: functional
[16] = system: HCT-116; assay: Induction of apoptosis in human HCT116 cells assessed as viable cells at 30 uM after 48 hrs by annexin V-FITC/propidium iodide staining-based flow cytometric analysis (reference value: 91.2%); type: functional; conditions: HCT-116, 48 h, read-out: Activity
[17] = system: HCT-116; assay: Induction of apoptosis in human HCT116 cells assessed as late apoptotic cells at 15 uM after 48 hrs by annexin V-FITC/propidium iodide staining-based flow cytometric analysis (reference value: 5.2%); type: functional
[18] = system: K562; assay: Antiproliferative activity against human K562 cells after 24 to 72 hrs by SRB assay; type: functional, cell-based
How it was run: (§2)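 Cells grown in 96-well plates (RPMI 1640; MRC-5 in MEM, 10% FBS, antibiotics) with compound […]; fixed in 10% TCA 30 min at 4 °C, stained 0.4% SRB in 1% acetic acid 1 h, dye dissolved in 10 mM Tris pH 10.0, A515 read; viability as % of solvent control, IC50 by nonlinear regression; mean of three independent experiments.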

[19] = system: HCT-116; assay: Induction of apoptosis in human HCT116 cells assessed as dead cells at 7.5 uM after 48 hrs by annexin V-FITC/propidium iodide staining-based flow cytometric analysis (reference value: 2%); type: functional
[20] = system: HCT-116; assay: Induction of apoptosis in human HCT116 cells assessed as cleaved PARP level at 30 uM up to 48 hrs by Western blot analysis in presence of NAC
[21] = system: HCT-116; assay: Induction of apoptosis in human HCT116 cells assessed as decrease in Bcl-xL expression at 7.5 to 30 uM after 48 hrs by Western blot analysis; type: functional, cell-based
How it was run: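 HCT116 cells exposed 48 h; Western blot of RIPA lysates (BCA quantification, SDS-PAGE, PVDF, overnight primary antibodies at 4 °C, HRP secondary, ECL).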

[22] = Antiproliferative activity against human HCT15 cells after 24 to 72 hrs by SRB assay; type: functional, cell-based; conditions: HCT-15; how it was run: as §2
[23] = system: Mus musculus; assay: Toxicity in nude mouse assessed as change in body weight at 5 to 10 mg/kg, ip administered 3 times per week measured on day 41; type: organism-based; conditions: in vivo
How it was run: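 Nude mice implanted s.c. in the flank with 2 × 10^6 HCT116 cells. Once tumors reached about 120 mm3, mice were randomized, six per group, to vehicle or compound at 5 or 10 mg/kg ip (200 μL) three times weekly; irinotecan 10 mg/kg ip once weekly as reference. Body weight recorded twice weekly to assess toxicity; study ended day 41.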

[24] = Antitumor activity against human HCT116 cells xenografted in nude mouse assessed as tumor growth inhibition at 10 mg/kg, ip administered 3 times per week measured on day 41; type: functional; conditions: HCT-116, ip, 984 h, read-out: TGI
How it was run: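 Nude mice given 2 × 10^6 HCT116 cells subcutaneously in flank; at ~120 mm3 randomised, six per group; ip dosing in 200 μL, test agent 5 or 10 mg/kg three times weekly, irinotecan 10 mg/kg once weekly; tumour volume measured twice weekly to day 41; body weight tracked for toxicity.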

Q: For O=C/C=C/c1ccc2c(c1)O[C@@H](CO)[C@H](c1ccc(O)c(O)c1)O2 [AMERICANIN A], which inhibition [1] is on record?
A: inactive

Q: What about the Activity [2] of the same molecule?
A: 55.4%

Q: And the Activity [3]?
A: 52%

Q: What about the Activity [4] of the same molecule?
A: Active

Q: And the Activity [5]?
A: Dose-dependent effect

Q: And the Activity [6]?
A: tde

Q: And the Activity [7]?
A: 7.6%

Q: And the Activity [8]?
A: Active

Q: And the Activity [9]?
A: 20.3%

Q: What about the Activity [10] of the same molecule?
A: tde

Q: What about the Activity [11] of the same molecule?
A: 39%

Q: And the Activity [12]?
A: Active

Q: And the Activity [13]?
A: 16.4%

Q: And the Activity [14]?
A: inactive

Q: And the Activity [15]?
A: 18.9%

Q: And the viability at 30 µM [16]?
A: 30.6%

Q: What about the Activity [17] of the same molecule?
A: 11.1%

Q: What about the IC50 [18] of the same molecule?
A: 12.9 µM

Q: What about the Activity [19] of the same molecule?
A: 2%

Q: What about the Activity [20] of the same molecule?
A: inactive

Q: And the Activity [21]?
A: Active

Q: And the IC50 [22]?
A: 12.5 µM

Q: And the Activity [23]?
A: Non-toxic

Q: And the inhibition in vivo at 10 mg/kg [24]?
A: 55.7%
